The values below come from ChEMBL document CHEMBL4330096, “Discovery of potent and selective 5-azaindazole inhibitors of leucine-rich repeat kinase 2 (LRRK2) - Part 1” (Bioorg Med Chem Lett, 2019).

Test [1] deals with Homeodomain-interacting protein kinase 2 (Homo sapiens) (UniProt Q9H2X6). Put plainly: Inhibition of HIPK2 (unknown origin) at 1 uM relative to control. Summed up:
(§1)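 Single-point screen of each compound against a panel of 59 protein kinases, at 1 or 10 μM. The panel data are also summarised as a rescaled geometric mean selectivity score.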

Test [2] addresses Serine/threonine-protein kinase Chk2 (Homo sapiens) (UniProt O96017). Put plainly: Inhibition of CHK2 (unknown origin) at 1 uM relative to control. Summed up: as §1
For test [3], the target named is T1, Serine/threonine-protein kinase Chk1 (Homo sapiens) (UniProt O14757).
T1 sequence (whole entry): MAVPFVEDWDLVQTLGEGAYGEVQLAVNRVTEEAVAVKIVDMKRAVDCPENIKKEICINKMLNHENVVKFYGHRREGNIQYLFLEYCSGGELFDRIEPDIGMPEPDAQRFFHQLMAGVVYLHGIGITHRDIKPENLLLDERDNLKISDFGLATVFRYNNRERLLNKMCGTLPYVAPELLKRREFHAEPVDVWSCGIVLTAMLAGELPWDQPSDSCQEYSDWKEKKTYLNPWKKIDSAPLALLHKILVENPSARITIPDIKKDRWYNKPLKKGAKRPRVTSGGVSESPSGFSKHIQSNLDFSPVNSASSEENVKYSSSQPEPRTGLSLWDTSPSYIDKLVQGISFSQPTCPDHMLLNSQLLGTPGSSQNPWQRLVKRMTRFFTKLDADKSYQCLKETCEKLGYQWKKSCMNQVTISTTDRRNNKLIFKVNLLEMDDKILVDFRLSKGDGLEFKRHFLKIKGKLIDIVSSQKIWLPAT
Put plainly: Inhibition of CHK1 (unknown origin) at 1 uM relative to control. Summed up: as §1

The target in test [4] is Aurora kinase B (Homo sapiens) (UniProt Q96GD4). Put plainly: Inhibition of Aurora B (unknown origin) at 1 uM relative to control. Summed up:
as §1

In test [5] the target is Maternal embryonic leucine zipper kinase (Homo sapiens) (UniProt Q14680). The test can be described thus: Inhibition of MELK (unknown origin) at 1 uM relative to control. Summed up:
(§2)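 Single-concentration screen of each compound against a 59-protein-kinase panel, run at 10 µM or 1 µM. Activity relative to control is shown as a heat map across the panel.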

Test [6] has as its target T2, Ephrin type-B receptor 3 (Homo sapiens) (UniProt P54753).
T2 sequence (whole entry): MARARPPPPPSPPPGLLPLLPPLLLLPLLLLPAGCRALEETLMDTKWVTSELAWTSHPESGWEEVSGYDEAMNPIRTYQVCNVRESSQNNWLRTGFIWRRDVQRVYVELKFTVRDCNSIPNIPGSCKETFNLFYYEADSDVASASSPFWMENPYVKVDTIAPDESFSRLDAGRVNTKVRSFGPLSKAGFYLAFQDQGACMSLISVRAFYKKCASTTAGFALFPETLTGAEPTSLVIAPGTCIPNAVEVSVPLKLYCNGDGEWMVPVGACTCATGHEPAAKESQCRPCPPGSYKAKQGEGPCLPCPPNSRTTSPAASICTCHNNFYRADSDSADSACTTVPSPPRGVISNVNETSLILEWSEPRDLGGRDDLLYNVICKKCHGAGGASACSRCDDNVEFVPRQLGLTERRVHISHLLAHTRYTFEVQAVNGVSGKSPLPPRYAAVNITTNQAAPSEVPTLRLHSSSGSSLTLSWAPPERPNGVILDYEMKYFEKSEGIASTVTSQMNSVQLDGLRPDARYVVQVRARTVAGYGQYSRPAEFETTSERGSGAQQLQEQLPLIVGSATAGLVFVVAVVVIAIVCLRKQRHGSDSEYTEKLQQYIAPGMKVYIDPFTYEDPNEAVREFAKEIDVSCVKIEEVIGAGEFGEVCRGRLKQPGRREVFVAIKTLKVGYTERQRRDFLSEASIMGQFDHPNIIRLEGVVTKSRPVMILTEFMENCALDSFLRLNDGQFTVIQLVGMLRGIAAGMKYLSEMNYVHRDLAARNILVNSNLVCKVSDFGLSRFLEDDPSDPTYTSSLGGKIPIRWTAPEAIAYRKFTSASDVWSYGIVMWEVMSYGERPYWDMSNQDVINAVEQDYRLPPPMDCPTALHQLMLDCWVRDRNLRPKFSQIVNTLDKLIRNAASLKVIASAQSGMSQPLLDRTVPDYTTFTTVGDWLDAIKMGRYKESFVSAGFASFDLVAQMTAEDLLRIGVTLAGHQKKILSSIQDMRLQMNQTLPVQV
The test can be described thus: Inhibition of EPHB3 (unknown origin) at 1 uM relative to control. The essentials: as §1

The target in test [7] is T3, MAP kinase-activated protein kinase 5 (Homo sapiens) (UniProt Q8IW41).
T3 sequence (whole entry): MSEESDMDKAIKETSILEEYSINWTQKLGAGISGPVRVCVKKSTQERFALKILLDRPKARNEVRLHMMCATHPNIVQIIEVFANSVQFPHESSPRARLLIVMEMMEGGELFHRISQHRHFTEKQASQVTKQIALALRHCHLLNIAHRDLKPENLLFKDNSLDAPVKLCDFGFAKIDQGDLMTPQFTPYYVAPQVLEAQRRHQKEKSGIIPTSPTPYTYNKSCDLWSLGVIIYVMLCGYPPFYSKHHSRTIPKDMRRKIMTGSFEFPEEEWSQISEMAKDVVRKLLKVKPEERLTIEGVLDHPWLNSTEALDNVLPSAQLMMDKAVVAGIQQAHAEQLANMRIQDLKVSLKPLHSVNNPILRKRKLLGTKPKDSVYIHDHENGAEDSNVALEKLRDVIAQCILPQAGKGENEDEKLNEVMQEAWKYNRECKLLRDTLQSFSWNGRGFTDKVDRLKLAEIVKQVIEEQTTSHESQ
The test can be described thus: Inhibition of PRAK (unknown origin) at 1 uM relative to control. Summed up:
as §2

Test [8] addresses Insulin receptor-related protein (Homo sapiens) (UniProt P14616). Put plainly: Inhibition of IRR (unknown origin) at 1 uM relative to control. Summed up: as §1
For test [9], the target named is Serine/threonine-protein kinase PAK 4 (Homo sapiens) (UniProt O96013). Put plainly: Inhibition of PAK4 (unknown origin) at 1 uM relative to control. Summed up: as §2
Serine/threonine-protein kinase PAK 4 (Homo sapiens), sequence (O96013 whole entry, looked up): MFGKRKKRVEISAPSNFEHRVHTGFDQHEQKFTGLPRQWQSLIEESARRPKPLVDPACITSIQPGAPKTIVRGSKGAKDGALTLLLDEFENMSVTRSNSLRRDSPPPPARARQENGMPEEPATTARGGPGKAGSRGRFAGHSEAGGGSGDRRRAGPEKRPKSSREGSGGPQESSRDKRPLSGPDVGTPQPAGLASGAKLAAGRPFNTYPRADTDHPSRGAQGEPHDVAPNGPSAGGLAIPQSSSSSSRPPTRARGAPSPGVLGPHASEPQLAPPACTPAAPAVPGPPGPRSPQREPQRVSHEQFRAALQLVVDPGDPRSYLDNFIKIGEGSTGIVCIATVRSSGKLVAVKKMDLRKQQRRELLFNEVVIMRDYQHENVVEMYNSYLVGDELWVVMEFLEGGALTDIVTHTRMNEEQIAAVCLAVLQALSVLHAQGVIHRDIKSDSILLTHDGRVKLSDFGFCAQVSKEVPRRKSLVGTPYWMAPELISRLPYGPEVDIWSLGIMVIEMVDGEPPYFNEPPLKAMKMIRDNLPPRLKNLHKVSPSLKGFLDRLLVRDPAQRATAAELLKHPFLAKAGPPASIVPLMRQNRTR
Test [10] addresses Calcium/calmodulin-dependent protein kinase kinase 2 (Homo sapiens) (UniProt Q96RR4). Put plainly: Inhibition of CAMKKb (unknown origin) at 1 uM relative to control. The essentials: as §1

Homeodomain-interacting protein kinase 2 (Homo sapiens), sequence (Q9H2X6 whole entry, looked up): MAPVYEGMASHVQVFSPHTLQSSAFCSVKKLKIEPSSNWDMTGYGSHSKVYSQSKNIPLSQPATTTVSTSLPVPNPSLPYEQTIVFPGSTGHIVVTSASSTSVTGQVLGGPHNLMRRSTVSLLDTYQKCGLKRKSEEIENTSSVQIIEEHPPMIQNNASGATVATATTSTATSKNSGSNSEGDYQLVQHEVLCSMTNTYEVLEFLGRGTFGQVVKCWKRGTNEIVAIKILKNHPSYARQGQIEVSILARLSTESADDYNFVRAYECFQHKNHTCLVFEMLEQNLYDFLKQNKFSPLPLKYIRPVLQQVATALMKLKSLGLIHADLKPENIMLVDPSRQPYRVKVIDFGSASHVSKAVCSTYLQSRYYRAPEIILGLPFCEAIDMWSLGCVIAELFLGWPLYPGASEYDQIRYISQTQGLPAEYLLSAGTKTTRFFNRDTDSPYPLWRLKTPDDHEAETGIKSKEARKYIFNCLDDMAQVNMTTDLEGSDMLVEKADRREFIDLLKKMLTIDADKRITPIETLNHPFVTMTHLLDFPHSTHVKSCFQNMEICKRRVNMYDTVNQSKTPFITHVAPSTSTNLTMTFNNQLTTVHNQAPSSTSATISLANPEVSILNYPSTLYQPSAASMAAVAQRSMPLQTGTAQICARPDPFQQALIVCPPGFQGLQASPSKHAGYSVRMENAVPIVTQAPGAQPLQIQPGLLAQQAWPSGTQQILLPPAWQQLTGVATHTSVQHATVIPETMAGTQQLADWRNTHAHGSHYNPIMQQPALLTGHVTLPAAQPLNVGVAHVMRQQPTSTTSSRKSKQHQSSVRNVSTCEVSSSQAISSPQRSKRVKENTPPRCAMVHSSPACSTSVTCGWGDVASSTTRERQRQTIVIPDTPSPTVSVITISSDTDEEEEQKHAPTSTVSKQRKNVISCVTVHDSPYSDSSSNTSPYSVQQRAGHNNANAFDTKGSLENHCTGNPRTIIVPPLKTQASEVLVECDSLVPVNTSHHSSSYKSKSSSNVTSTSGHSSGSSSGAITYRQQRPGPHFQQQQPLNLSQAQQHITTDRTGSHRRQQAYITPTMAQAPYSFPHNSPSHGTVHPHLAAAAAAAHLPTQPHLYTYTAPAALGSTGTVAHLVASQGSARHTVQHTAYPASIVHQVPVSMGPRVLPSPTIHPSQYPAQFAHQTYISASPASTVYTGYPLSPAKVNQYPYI
Calcium/calmodulin-dependent protein kinase kinase 2 (Homo sapiens), sequence (Q96RR4 2-588 limits assumed): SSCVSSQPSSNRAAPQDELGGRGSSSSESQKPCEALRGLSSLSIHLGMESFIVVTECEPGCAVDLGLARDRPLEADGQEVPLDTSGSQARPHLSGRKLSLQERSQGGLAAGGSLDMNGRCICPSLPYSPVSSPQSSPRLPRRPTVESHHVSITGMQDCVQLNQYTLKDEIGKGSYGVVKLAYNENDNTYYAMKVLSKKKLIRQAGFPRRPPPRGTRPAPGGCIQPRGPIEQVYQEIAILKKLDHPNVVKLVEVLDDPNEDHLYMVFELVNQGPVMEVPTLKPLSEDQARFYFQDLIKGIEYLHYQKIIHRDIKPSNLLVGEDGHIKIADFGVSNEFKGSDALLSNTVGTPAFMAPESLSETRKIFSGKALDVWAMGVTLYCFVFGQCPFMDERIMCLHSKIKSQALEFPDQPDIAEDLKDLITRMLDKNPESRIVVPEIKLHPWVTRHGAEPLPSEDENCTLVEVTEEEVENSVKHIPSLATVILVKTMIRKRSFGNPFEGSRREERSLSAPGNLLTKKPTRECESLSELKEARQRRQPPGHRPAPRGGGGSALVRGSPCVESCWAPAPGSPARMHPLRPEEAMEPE
Aurora kinase B (Homo sapiens), sequence (Q96GD4 whole entry): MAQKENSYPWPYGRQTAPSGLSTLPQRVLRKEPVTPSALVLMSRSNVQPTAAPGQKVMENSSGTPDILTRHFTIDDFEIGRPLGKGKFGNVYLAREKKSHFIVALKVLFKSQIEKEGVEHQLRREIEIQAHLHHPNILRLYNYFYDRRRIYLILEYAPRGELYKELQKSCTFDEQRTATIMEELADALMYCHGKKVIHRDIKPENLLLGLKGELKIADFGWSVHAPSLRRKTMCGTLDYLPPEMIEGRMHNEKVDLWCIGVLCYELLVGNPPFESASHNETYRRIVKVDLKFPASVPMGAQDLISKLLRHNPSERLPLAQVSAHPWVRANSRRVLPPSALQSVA
Insulin receptor-related protein (Homo sapiens), sequence (P14616 27-742 limits assumed): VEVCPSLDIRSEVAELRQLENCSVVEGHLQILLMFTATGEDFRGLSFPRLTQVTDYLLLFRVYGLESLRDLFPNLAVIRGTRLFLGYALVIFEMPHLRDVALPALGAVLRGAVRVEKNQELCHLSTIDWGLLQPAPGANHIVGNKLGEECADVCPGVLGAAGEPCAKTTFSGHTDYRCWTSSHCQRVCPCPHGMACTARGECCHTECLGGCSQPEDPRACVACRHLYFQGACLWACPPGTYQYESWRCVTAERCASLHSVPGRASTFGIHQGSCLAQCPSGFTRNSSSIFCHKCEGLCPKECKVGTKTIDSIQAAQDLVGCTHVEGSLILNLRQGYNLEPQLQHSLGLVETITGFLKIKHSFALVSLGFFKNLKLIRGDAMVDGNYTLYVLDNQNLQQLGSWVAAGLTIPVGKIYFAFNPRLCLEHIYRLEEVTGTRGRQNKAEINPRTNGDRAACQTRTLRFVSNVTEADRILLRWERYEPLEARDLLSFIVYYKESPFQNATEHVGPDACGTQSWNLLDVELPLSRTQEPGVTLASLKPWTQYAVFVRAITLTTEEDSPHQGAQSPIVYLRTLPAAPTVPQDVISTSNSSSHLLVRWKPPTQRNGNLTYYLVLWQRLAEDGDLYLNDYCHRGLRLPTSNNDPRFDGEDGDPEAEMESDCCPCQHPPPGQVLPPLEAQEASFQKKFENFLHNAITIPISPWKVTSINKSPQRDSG
Insulin receptor-related protein (Homo sapiens), sequence (P14616 747-1297 limits assumed): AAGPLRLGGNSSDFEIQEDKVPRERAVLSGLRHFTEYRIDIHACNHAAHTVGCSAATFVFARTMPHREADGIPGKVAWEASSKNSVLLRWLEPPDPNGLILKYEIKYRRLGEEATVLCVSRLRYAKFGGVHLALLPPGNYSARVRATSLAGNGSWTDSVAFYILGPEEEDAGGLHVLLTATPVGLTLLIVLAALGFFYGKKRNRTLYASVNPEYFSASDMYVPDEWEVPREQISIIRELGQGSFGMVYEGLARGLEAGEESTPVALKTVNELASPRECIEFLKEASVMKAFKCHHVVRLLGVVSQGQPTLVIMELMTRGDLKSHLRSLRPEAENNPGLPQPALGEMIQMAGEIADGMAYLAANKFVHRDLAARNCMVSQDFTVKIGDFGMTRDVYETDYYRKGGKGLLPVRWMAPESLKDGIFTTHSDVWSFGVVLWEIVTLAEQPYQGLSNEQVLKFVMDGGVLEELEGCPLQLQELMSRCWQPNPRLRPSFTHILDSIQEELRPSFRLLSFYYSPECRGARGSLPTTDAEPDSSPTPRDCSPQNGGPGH
Serine/threonine-protein kinase Chk2 (Homo sapiens), sequence (O96017 whole entry): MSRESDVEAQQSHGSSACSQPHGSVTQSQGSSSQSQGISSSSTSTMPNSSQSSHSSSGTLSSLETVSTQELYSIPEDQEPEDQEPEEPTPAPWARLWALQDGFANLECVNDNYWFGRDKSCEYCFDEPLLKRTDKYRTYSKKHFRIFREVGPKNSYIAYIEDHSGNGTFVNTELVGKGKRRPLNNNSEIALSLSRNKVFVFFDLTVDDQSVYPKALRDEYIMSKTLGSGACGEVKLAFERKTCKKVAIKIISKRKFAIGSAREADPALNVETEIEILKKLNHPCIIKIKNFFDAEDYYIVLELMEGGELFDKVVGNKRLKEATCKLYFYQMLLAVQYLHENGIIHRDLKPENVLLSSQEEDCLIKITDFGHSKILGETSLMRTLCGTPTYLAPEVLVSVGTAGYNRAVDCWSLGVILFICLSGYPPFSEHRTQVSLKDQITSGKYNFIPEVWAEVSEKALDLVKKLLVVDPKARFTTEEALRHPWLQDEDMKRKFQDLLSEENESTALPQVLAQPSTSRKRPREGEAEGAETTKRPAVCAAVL

For the molecule `c1cc(-c2n[nH]c3ccnc(OC4CCOCC4)c23)cc(N2CCOCC2)n1`, the inhibition in test [1] is 6%; in [2], 0%; in [3], 0%; in [4], 0%; in test [5], 79%; in [6], 0%. In addition, the inhibition in test [7] turned out to be 4%; in [8], 3%; in test [9] it was 0%; in test [10], 0%.

Regarding `CC(C)n1cc(-c2n[nH]c3ccnc(OC4CCOCC4)c23)cn1`, the inhibition in test [1] came to 9%; in [2], 29%; in [3], 5%; in test [4] it was 38%; in test [5] it was 84%; in test [6] it was 0%. In addition, the inhibition was 19% in test [7], 45% in test [8], 46% in test [9] and 1% in test [10].

The term inhibition denotes the share of the control response that was lost under treatment.
